Assay outcomes deposited in PubChem by several laboratories.
Efflux pump inh – inhibitors of Candida antifungal efflux pumps expressed in yeast; S. cerevisiae Candida pump triplex, Nile Red efflux; AID 485275; inhibition, % at 10 µM; hit rate 0.44% among 330,000;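 active means plate passing quality check with inhibition over a set limit, or well fluorescence over plate mean plus 4 SD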;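 further: Nile Red retained in pooled yeast measured as flow cytometry median fluorescence; 0% = buffer negative control and 100% = Enniatin B positive control; higher means more Nile Red kept so more efflux inhibition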
Rtt109 Vps75 – inhibitors of Candida albicans Rtt109/Vps75 histone acetyltransferase; purified Rtt109/Vps75, ThioGlo CoA-SH fluorescence, 4 h; AID 540336; inhibition, % at 34.9 µM; hit rate 0.16% among 330,000;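 active means inhibition of at least 50% in every replicate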
Target sequence (Q5AAJ8 whole entry, looked up): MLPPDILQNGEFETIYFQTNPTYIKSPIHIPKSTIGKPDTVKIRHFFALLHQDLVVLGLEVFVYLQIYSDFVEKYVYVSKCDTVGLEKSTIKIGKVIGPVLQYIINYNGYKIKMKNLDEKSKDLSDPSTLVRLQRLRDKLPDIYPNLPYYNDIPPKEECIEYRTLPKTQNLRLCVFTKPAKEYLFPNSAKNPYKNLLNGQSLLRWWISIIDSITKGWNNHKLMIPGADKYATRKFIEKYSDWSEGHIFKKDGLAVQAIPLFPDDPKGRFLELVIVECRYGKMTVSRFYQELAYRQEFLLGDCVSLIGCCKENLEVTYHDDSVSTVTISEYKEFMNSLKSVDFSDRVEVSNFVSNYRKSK
FGF22 binding – shifts melting point of recombinant human FGF22; Q9HCT0; hit rate 1.5% among 340,000; activity (Tm shift, normalised), % at 9.99 µM; AID 651658; recombinant FGF22 thermal shift, SYPRO orange fluorescence; percent of sucrose octasulfate shift, DMSO zero;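 active means mean Tm shift, scaled 0 neutral to 100 positive control, at about 1.3% or above, every replicate too, limit read from the data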
ARFGAP1 inh – inhibitors of rat ARFGAP1. Q62848. Arfgap1-stimulated ARF1 GTP hydrolysis, GDP FP detection. inhibition, % at 16.5 µM. hit rate 0.26% among 360,000. AID 651572;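 active means inhibition above a per-plate limit, mean inhibition of low control wells plus 3 SD, cut at about 25% in these data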;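 further: 0% = DMSO wells with enzyme and 100% = wells lacking Arfgap1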
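Material: rat Arfgap1 catalytic domain, aa 1-136; also added: human ARF1(Δ1-17)-GTP substrate; compound dosing: one concentration, 16.5 µM, DMSO 1.26%; incubation: GTP hydrolysis reaction 2 h at 25 °C; measured by: Tracer-displacement fluorescence polarization with EDTA stop, 620/688 nm; evaluation: % inhibition from polarization; repeats: one replicate per compound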
ASAP1 inh – blocks human ASAP1-stimulated Arf1 GTP hydrolysis. inhibition, % at 16.5 µM. AID 624377. hit rate 0.19% among 360,000. Q9ULH1. GDP FP detection; in the data active means inhibition above about 25%;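 further: 0% = vehicle with enzyme and substrate and 100% = no enzyme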
Target sequence (Q9ULH1 325-724 limits assumed): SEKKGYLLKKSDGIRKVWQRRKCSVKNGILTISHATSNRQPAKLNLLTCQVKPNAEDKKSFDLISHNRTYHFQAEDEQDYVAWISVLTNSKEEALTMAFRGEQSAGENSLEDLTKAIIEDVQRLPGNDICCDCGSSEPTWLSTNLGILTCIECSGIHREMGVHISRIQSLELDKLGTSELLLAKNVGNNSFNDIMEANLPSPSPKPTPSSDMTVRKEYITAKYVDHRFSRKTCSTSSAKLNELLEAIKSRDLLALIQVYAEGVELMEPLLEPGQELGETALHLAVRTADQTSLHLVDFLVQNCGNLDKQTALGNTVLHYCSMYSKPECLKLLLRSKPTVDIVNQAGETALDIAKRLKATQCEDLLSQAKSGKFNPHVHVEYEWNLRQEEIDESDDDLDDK
Cmpd fluor yeast – flagged as fluorescent in efflux inhibitor counter-screen; fluorescence ratio to DMSO, % at 10 µM; shares compounds with Efflux pump inh; AID 588517; S. cerevisiae AD/pABC3, compound fluorescence, flow cytometry; hit rate 4% among 1,700;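 active means fluorescence ratio to DMSO above its plate's cutoff, the plate mean ratio plus 5 SD, cut at about 210% in these data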;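 further: unstained yeast with no Nile Red so the signal is compound autofluorescence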
CaMdr1 efflux inh – Candida Mdr1 efflux pump inhibition; hit rate 1% among 1,700; S. cerevisiae AD/CaMDR1, Nile Red efflux, flow cytometry; AID 588518; shares compounds with Efflux pump inh; inhibition, % at 10 µM; in the data active means inhibition above about 26%;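 further: 0% = DMSO vehicle and 100% = reference inhibitor; higher means more Nile Red retained so more efflux inhibition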
Cdr2 pump inh – inhibitors of Candida albicans Cdr2 efflux pump. shares compounds with Efflux pump inh. S. cerevisiae AD/CaCDR2, Nile Red retention, flow cytometry. Nile Red retention ratio vs DMSO, % at 10 µM. hit rate 4% among 1,700. AID 588520; in the data active means Nile Red retention ratio vs DMSO above about 190%;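 further: higher ratio means more blocking of Cdr2 efflux of the dye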
CaCdr1 efflux inh – blocks the Candida albicans Cdr1 efflux pump in yeast; inhibition, % at 10 µM; AID 588522; hit rate 1% among 1,700; shares compounds with Efflux pump inh; S. cerevisiae AD/CaCDR1, Nile Red efflux, flow cytometry;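 active means inhibition above the screen-wide mean plus twice its standard deviation, cut at about 32% in these data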
* hit, by the source's call; · = no result given. Rows were chosen to be rich in hits. Some 1.9% of all compounds tested hit in one or more screens of this group.

SMILES	Efflux pump inh	Rtt109 Vps75	FGF22 binding	ARFGAP1 inh	ASAP1 inh	Cmpd fluor yeast	CaMdr1 efflux inh	Cdr2 pump inh	CaCdr1 efflux inh
CCC(CC)C(=O)Nc1nnc(S(=O)(=O)Nc2ccc(OC)cc2)s1	0.0	13.2	-0.2	-0.8	-10.0	·	·	·	·
Cc1cc(C(F)(F)F)cc(NNC(=O)NC(=O)c2ccc(Cl)cc2)n1	1.3*	-1.8	0.1	2.1	3.0	102.2	-0.4	106.3	0.1
CCOc1ccc(N=C2SCCCN2C(=O)c2c(CC)noc2C)cc1	0.6	4.4	0.5	-0.8	-1.8	·	·	·	·
O=C(CSc1ncccc1C(=O)O)NC12CC3CC(CC(C3)C1)C2	0.5*	1.3	0.1	-5.4	12.8	104.5	-0.2	104.2	0.1
COc1cc(/C=N/NC(=O)c2cccnc2)ccc1OS(=O)(=O)c1ccc(C)cc1	0.0	-4.4	0.2	11.1	-8.2	·	·	·	·
O=C(COC(=O)c1cccnc1Cl)c1ccc(Cl)s1	0.7	9.7	1.1	2.2	-3.2	·	·	·	·
Nc1c(Cl)ncnc1NCCO	-0.2	·	0.0	-3.9	-10.2	·	·	·	·
Cc1ccc[n+](-c2nc3ccccc3nc2[N-]S(=O)(=O)c2ccccc2)c1	0.0	-4.3	0.1	-3.7	6.2	·	·	·	·
C[C@@H]1CN([C@@H](C)CO)C(=O)c2cc(N(C)C)ccc2O[C@@H]1CN(C)C(=O)Nc1ccc(C(F)(F)F)cc1	·	·	-0.5	·	·	·	·	·	·
COc1cc(/C=C/CN2CCC(CO)(CC3CCCCO3)CC2)ccc1O (stereo unspecified)	-0.2	-2.1	41.6	-6.8	-11.8	·	·	·	·
CC(C)(C)C1CCC(OC(=O)C[N+]2(C)CCCC2)CC1 (stereo unspecified)	0.5*	-0.2	0.0	11.2	2.0	99.8	-0.1	259.7*	-0.1
COc1ccc(C2Nc3ccccc3C(=O)N2NC(C)=O)cc1OC (stereo unspecified)	-0.1	-101.4	0.2	-4.5	-2.0	·	·	·	·
C/C=C/c1ccc2c(c1)O[C@H](CN(C)C(=O)c1cccc(F)c1)[C@H](C)CN([C@@H](C)CO)S2(=O)=O	·	·	-0.3	·	·	·	·	·	·
C[C@H]1CN([C@@H](C)CO)C(=O)c2cccc(NC(=O)Nc3ccc(C(F)(F)F)cc3)c2O[C@@H]1CN(C)C(=O)Nc1ccc(F)cc1	-0.1	-12.4	-1.3	7.9	4.6	109.9	0.0	97.2	0.0
CCc1nn(C(CC)C(=O)NCCCN2CC(C)CC(C)C2)c(=O)c2cc3oc(C)cc3n12 (stereo unspecified)	-0.2	33.9	0.0	-1.2	-15.0	·	·	·	·
Cc1ccc2cc(F)ccc2n1	·	·	-0.2	9.8	0.1	·	·	·	·
Nc1ccc2nc(-c3cccnc3)[nH]c2c1	0.0	7.9	·	-14.3	11.5	·	·	·	·
O=C(Nc1cccc(-c2nc3cccnc3s2)c1)c1ccc(Cl)nc1	0.1	0.0	-0.1	18.6	6.6	·	·	·	·
O=C(CNS(=O)(=O)c1ccccc1F)OCC(=O)c1c[nH]c2ccccc12	-0.1	-6.8	-0.1	-1.6	-10.8	·	·	·	·
COc1ccccc1NS(=O)(=O)c1ccc(C(=O)NCc2ccco2)cc1	0.0	7.7	-0.1	4.9	-10.7	·	·	·	·
CC1(C)C2CCC1(CS(=O)(=O)N1CCOCC1)C(=O)C2 (stereo unspecified)	1.4*	-4.9	·	10.1	4.7	103.4	0.0	112.4	0.2
CCOC(=O)CC(=O)CSc1nc(N)c(C#N)c(-c2ccc(Cl)cc2)c1C#N	0.0	-3.0	0.3	11.8	2.3	·	·	·	·
Cc1ccc(-n2c(Cc3cccs3)nnc2SCC(=O)Nc2ccc(F)c(F)c2)cc1	0.2	11.5	-0.1	·	·	100.2	-0.1	95.1	0.0
CC(C)N(C)CCOC(=O)c1ccccc1Cl	-0.1	-6.6	0.2	6.8	-0.8	·	·	·	·
C#CCN(C[C@@H]1[C@@H](OC(=O)NCCCCCC)[C@@H](OC(=O)NCCCCCC)Cn2c(=O)n(CCCCCC)c(=O)n21)S(=O)(=O)c1ccc(C)cc1	·	·	0.3	-7.9	-7.0	·	·	·	·
SMILES	Efflux pump inh	Rtt109 Vps75	FGF22 binding	ARFGAP1 inh	ASAP1 inh	Cmpd fluor yeast	CaMdr1 efflux inh	Cdr2 pump inh	CaCdr1 efflux inh
CC(C)CCN1C(=O)CC(NNC(=O)c2ccc(S(=O)(=O)N3CCCC3)cc2)C1=O (stereo unspecified)	0.0	5.6	-0.2	1.8	-8.1	·	·	·	·
Cc1ccc(NC2Sc3ccccc3NC2=O)cc1 (stereo unspecified)	0.0	8.8	0.1	6.6	-12.1	·	·	·	·
CC1(C)CC[C@]2(C(=O)O)CC[C@]3(C)C(=CCC4[C@@]5(C)CC[C@H](O)C(C)(C)C5CC[C@]43C)C2C1 (stereo partly specified)	1.4*	-0.1	0.1	-2.0	10.2	81.2	0.1	97.5	-0.4
Cc1ccc2nc(-c3cccc(Br)c3)cc(C(=O)NC3=NCCS3)c2c1	0.1	-11.1	0.2	13.0	-9.5	·	·	·	·
C/C=C/c1cnc2c(c1)C(=O)N([C@@H](C)CO)C[C@H](C)[C@H](CN(C)S(=O)(=O)c1ccc(C)cc1)O2	·	·	0.3	·	·	·	·	·	·
CCn1c(-c2csc(C(C)C)c2)n[nH]c1=S	11.1*	-1.9	-0.1	-4.3	4.6	100.0	-0.2	108.3	0.0
CC(C)NC(=O)N(C)C[C@@H]1Oc2ncc(C#Cc3ccncc3)cc2C(=O)N([C@H](C)CO)C[C@H]1C	·	·	0.0	·	·	·	·	·	·
C/C=C(\C)CN1CCN(c2ccc(C)cc2)CC1	0.4*	-3.4	·	0.3	-7.5	99.8	-0.2	91.4	-0.1
O=C(COC(=O)c1ccccn1)c1ccc(Br)cc1	1.3*	·	·	3.3	-5.1	99.8	-0.1	91.4	-0.1
NC(=S)NN=C1CCCCCCCCC1	·	9.3	-0.2	-3.8	-3.3	·	·	·	·
O=C(/C=C/c1ccco1)N/C(=C\c1ccccc1)C(=O)NCCc1nc2ccccc2[nH]1	0.0	-17.8	-0.1	3.6	-18.0	·	·	·	·
CCOc1ccc(C2Nc3ccc4ccccc4c3-c3c2c(=O)oc2ccccc32)cc1 (stereo unspecified)	0.6*	·	·	4.9	-0.7	118.2	0.5	107.2	1.1
COC(=O)c1ccc(CSc2nnc3c(n2)[nH]c2ccccc23)cc1	0.5*	-1.9	0.3	8.0	2.4	124.0	0.5	148.0	0.5
O=C(NCc1ccc(F)cc1)c1noc2c1CCCC2	0.9*	-19.6	0.1	·	·	83.3	-0.4	95.4	-0.5
COc1ccccc1N=Nc1c(O)[nH]c2ccc(Br)cc12	0.4*	-2.2	0.4	-1.4	12.6	106.7	-0.1	116.2	0.1
C[C@@H]1CN([C@H](C)CO)C(=O)c2cc(Br)cnc2O[C@@H]1CN(C)Cc1ccccc1	·	·	-0.1	·	·	·	·	·	·
